ChEMBL document CHEMBL4725479, “Benzoxaboroles: New Potent Inhibitors of the Carbonic Anhydrases of the Pathogenic Bacterium Vibrio cholerae” (ACS Med Chem Lett, 2020)

Key:
[1] = Inhibition of Vibrio cholerae beta carbonic anhydrase incubated for 30 mins prior to testing measured for 10 to 100 secs by phenol red-based stopped-flow CO2 hydration assay
Summary of the method: (§1)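 Stopped-flow CO2 hydrase assay on the α, β and γ isoforms of V. cholerae CA. KI values are the mean of 3 independent assays, with errors of ±5–10% of the reported values.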

[2] = Inhibition of Vibrio cholerae alpha carbonic anhydrase incubated for 30 mins prior to testing measured for 10 to 100 secs by phenol red-based stopped-flow CO2 hydration assay; summary of the method: as §1
[3] = Inhibition of Vibrio cholerae gamma carbonic anhydrase incubated for 30 mins prior to testing measured for 10 to 100 secs by phenol red-based stopped-flow CO2 hydration assay; summary of the method: as §1

| SMILES | Ki [1] | Ki [2] | Ki [3] |
| --- | --- | --- | --- |
| O=[N+]([O-])c1ccc2c(c1)B(O)OC2 | 8870 nM | 142 nM | 818 nM |
| OB1OCc2ccc(NC(=S)Nc3ccccc3)cc21 | 19100 nM | 1200 nM | 834 nM |
| COc1ccc(NC(=S)Nc2ccc3c(c2)B(O)OC3)cc1 | 2300 nM | 165 nM | 874 nM |
| Cc1cc(Cl)cc(CNC(=O)Nc2ccc3c(c2)B(O)OC3)c1 | 61300 nM | 53 nM | 718 nM |
| O=C(NCc1ccccc1)Nc1ccc2c(c1)B(O)OC2 | 42100 nM | 90 nM | 1870 nM |
| COc1ccc(C)cc1NC(=O)Nc1ccc2c(c1)B(O)OC2 | 67300 nM | 556 nM | 410 nM |
| O=C(Nc1ccc(C(F)(F)F)cc1)Nc1ccc2c(c1)B(O)OC2 | 55100 nM | 46 nM | 957 nM |
| OB1OCc2cc(F)ccc21 [TAVABOROLE] | 97300 nM | 157 nM | 841 nM |
| OB1OCc2ccc(NC(=S)Nc3ccc4ccccc4c3)cc21 | 26000 nM | 603 nM | 2970 nM |
| OB1OCc2ccc(NC(=S)Nc3ccc(F)cc3)cc21 | 6350 nM | 112 nM | 544 nM |
| O=C(Nc1ccc2c(c1)B(O)OC2)Nc1c(Cl)cc(Cl)cc1Cl | 84500 nM | 76 nM | 895 nM |
| OB1OCc2ccc(NC(=S)NCc3ccccc3)cc21 | 30400 nM | 96 nM | 3960 nM |
| Nc1ccc2c(c1)B(O)OC2 | 21800 nM | 165 nM | 1170 nM |
| Cc1ccc(NC(=S)Nc2ccc3c(c2)B(O)OC3)cc1 | 2590 nM | 109 nM | 1760 nM |
| O=C(Nc1ccc(F)cc1)Nc1ccc2c(c1)B(O)OC2 | 28000 nM | 48 nM | 644 nM |
| OB1OCc2ccc(NC(=S)Nc3ccc(C(F)(F)F)cc3)cc21 | 1250 nM | 72 nM | 1920 nM |
| OB1OCc2ccccc21 [BENZOXABOROLE] | 70300 nM | 319 nM | 2840 nM |
| O=C(NCc1ccco1)Nc1ccc2c(c1)B(O)OC2 | 79900 nM | 164 nM | 1230 nM |
| OB1OCc2ccc(NC(=S)NCc3ccco3)cc21 | 31900 nM | 220 nM | 2000 nM |
| CC(=O)c1ccc(NC(=O)Nc2ccc3c(c2)B(O)OC3)cc1 | 65100 nM | 103 nM | 1130 nM |
| O=[N+]([O-])c1ccc(NC(=S)Nc2ccc3c(c2)B(O)OC3)cc1 | 933 nM | 80 nM | 687 nM |
| O=C(Nc1ccccc1)Nc1ccc2c(c1)B(O)OC2 | 56400 nM | 117 nM | 705 nM |
| OB1OCc2ccc(NC(=S)NCCc3ccccc3)cc21 | 18400 nM | 102 nM | 554 nM |
| O=C(Nc1ccc(Cl)cc1)Nc1ccc2c(c1)B(O)OC2 | 19500 nM | 56 nM | 650 nM |
